In assay [1] the target is T1, Tubulin (Sus scrofa) (UniProt P02554+P02550). Kind of assay: Inhibition of porcine brain tubulin polymerization at 100 uM measured for 1 hr by fluorescence assay. Put shortly: (§1)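 Polymerization was tracked by a fluorescent reporter incorporating into microtubules (ex 360/em 420 nm) every 1 min for 1 h. Controls were paclitaxel 3 µM (stabilizer) and CA-4 10 µM (destabilizer).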

For assay [2], the system named is A2780. The assay can be described thus: Antiproliferative activity against cisplatin resistant human A2780 cells assessed as cell viability after 48 hrs by MTT assay. The format is functional, cell-based. The conditions noted are these: A2780, 48 h. Put shortly:
(§2)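 Cancer cells were seeded at 5×10³ per well in RPMI complete medium. The next day the medium was replaced with a range of test concentrations, with a no-drug RPMI control. Plates ran 48 h at 37 °C, then MTT (4 mg/mL solution) was added for 3 h. Formazan was dissolved in DMSO and absorbance read at 540 nm. Triplicate determinations.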
On the technique in general: Formazan colour is commonly taken as a measure of viable cells.

The nature of assay [3]: Antiproliferative activity against human MCF7/MX cells assessed as cell viability after 48 hrs by MTT assay. The format is functional, cell-based. Put shortly:
as §2

In assay [4] the test system is A2780. The assay can be described thus: Antiproliferative activity against human A2780 cells assessed as cell viability after 48 hrs by MTT assay. The following applies: A2780, 48 h. It is filed as functional, cell-based. Put shortly:
as §2

Assay [5] concerns MCF7. Kind of assay: Antiproliferative activity against human MCF7 cells assessed as cell viability after 48 hrs by MTT assay. The conditions noted are these: MCF7, 48 h. The format is functional, cell-based. Put shortly:
as §2

For assay [6], the target named is T1, Tubulin (Sus scrofa). The assay can be described thus: Inhibition of porcine brain tubulin polymerization at 50 uM measured for 1 hr by fluorescence assay. Put shortly: as §1
The subject of assay [7] is A2780. Kind of assay: Induction of apoptosis in cisplatin resistant human A2780 cells assessed as accumulation at sub G1 phase at 50 uM after 72 hrs by propidium iodide staining based flow cytometry. The format is functional, cell-based. Put shortly:
(§3)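 2.5×10⁵ cells were seeded in 6-well plates for 24 h, then treated for 72 h alongside a vehicle control (0.05% DMSO). Cells were ethanol-fixed (70%), then incubated 0.5 h at 37 °C with RNase A (1 mg/mL) plus propidium iodide. Flow cytometry (FL2) gave the percentage of cells in the sub-G1 region as the apoptotic fraction.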

Assay [8] deals with A2780. The assay can be described thus: Cell cycle arrest in cisplatin resistant human A2780 cells assessed as accumulation at G2/M phase at 50 uM after 24 hrs by propidium iodide staining based flow cytometry (reference value: 19.63%). The format is functional. For orientation: A flow cytometer gives signals particle by particle.
Assay [9] relates to MCF7. The assay can be described thus: Induction of apoptosis in human MCF7 cells assessed as accumulation at sub G1 phase at 50 uM after 72 hrs by propidium iodide staining based flow cytometry. It is filed as functional, cell-based. Put shortly:
as §3

The test system of assay [10] is MCF7/MX. Kind of assay: Induction of apoptosis in human MCF7/MX cells assessed as accumulation at sub G1 phase at 50 uM after 72 hrs by propidium iodide staining based flow cytometry. The format is functional, cell-based. Put shortly:
as §3

The subject of assay [11] is MCF7. Kind of assay: Cell cycle arrest in human MCF7 cells assessed as accumulation at G2/M phase at 50 uM after 72 hrs by propidium iodide staining based flow cytometry (reference value: 6.18%). The format is functional.
Assay [12] deals with A2780. The assay can be described thus: Induction of apoptosis in human A2780 cells assessed as accumulation at sub G1 phase at 50 uM after 72 hrs by propidium iodide staining based flow cytometry. The format is functional, cell-based. Put shortly: as §3
Assay [13] can be described thus: Cell cycle arrest in human MCF7/MX cells assessed as accumulation at G2/M phase at 50 uM after 72 hrs by propidium iodide staining based flow cytometry (reference value: 5.68%). It is filed as functional.
For assay [14], the system named is A2780. The assay can be described thus: Cell cycle arrest in human A2780 cells assessed as accumulation at G2/M phase at 50 uM after 24 hrs by propidium iodide staining based flow cytometry (reference value: 12.71%). The format is functional.
Assay [15] has as its system A2780. Kind of assay: Cell cycle arrest in cisplatin resistant human A2780 cells assessed as accumulation at G2/M phase at 100 uM after 24 hrs by propidium iodide staining based flow cytometry (reference value: 19.63%). The format is functional.
For assay [16], the system named is A2780. Kind of assay: Cell cycle arrest in human A2780 cells assessed as accumulation at G2/M phase at 100 uM after 24 hrs by propidium iodide staining based flow cytometry (reference value: 12.71%). It is filed as functional.
Assay [17] is described as follows: Cell cycle arrest in human MCF7/MX cells assessed as accumulation at G2/M phase at 100 uM after 72 hrs by propidium iodide staining based flow cytometry (reference value: 5.68%). It is filed as functional.
For assay [18], the system named is MCF7. The assay can be described thus: Cell cycle arrest in human MCF7 cells assessed as accumulation at G2/M phase at 100 uM after 72 hrs by propidium iodide staining based flow cytometry (reference value: 6.18%). It is filed as functional.
Assay [19] has as its system A2780. Kind of assay: Cell cycle arrest in cisplatin resistant human A2780 cells assessed as accumulation at G2/M phase at 3 uM after 24 hrs by propidium iodide staining based flow cytometry (reference value: 19.63%). It is filed as functional.
Assay [20] has as its system A2780. Kind of assay: Cell cycle arrest in human A2780 cells assessed as accumulation at G2/M phase at 3 uM after 24 hrs by propidium iodide staining based flow cytometry (reference value: 12.71%). It is filed as functional.
The target in assay [21] is T1, Tubulin (Sus scrofa). The conditions noted are these: 10 uM.
Assay [22] concerns MCF7. The assay can be described thus: Cell cycle arrest in human MCF7 cells assessed as accumulation at G2/M phase at 3 uM after 72 hrs by propidium iodide staining based flow cytometry (reference value: 6.18%). It is filed as functional.
Assay [23] can be described thus: Cell cycle arrest in human MCF7/MX cells assessed as accumulation at G2/M phase at 3 uM after 72 hrs by propidium iodide staining based flow cytometry (reference value: 5.68%). It is filed as functional.

Structures are written as SMILES. Activity calls are given as the source filed them. No cut-off for these calls is given here.

T1 sequence (P02550 whole entry, looked up): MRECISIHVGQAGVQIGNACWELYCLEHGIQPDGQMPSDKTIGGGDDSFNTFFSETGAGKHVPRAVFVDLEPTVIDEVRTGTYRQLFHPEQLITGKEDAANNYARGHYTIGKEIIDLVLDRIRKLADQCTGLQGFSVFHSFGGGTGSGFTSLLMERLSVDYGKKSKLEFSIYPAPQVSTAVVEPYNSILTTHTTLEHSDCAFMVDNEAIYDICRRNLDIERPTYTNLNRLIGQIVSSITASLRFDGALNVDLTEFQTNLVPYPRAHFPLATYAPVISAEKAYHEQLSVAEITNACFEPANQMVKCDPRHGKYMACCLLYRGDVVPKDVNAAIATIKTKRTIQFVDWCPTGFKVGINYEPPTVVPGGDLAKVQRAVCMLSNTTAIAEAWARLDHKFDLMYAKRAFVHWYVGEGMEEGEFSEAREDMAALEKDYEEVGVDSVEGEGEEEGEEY
T1 sequence (P02554 whole entry, looked up): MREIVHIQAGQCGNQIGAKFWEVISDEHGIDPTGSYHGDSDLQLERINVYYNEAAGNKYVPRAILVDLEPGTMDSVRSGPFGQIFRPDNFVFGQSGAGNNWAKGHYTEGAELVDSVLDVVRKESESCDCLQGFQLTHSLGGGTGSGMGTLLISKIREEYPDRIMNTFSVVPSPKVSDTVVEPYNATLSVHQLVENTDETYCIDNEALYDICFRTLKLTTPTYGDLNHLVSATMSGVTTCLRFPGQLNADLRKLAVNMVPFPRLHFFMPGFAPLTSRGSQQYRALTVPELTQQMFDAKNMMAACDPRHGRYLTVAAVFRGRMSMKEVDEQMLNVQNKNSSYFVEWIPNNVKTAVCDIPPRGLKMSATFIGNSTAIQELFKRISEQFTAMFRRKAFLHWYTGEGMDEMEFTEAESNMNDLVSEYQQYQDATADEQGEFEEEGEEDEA

By IC50 is commonly meant the concentration at which inhibition is half-maximal. Turning to `COc1cc(-c2cc(C(=O)O)c3c(OC)c(OC)c(OC)cc3n2)ccc1O`, the inhibition result in assay [1] was “Active”. The IC50 in assay [2], in [3], in [4] and in assay [5] was over 100 µM in each case.
In the case of `COc1ccc(-c2cc(CO)c3c(OC)c(OC)c(OC)cc3n2)cc1`, the inhibition result in [6] was “Active”. Further, the half-maximal inhibitory concentration (IC50) was determined as 28.4 µM in assay [2], 39.8 µM in [3], 8.04 µM in [4] and 16.4 µM in [5].
With `COc1ccc(-c2cc(C(=O)O)c3c(OC)c(OC)c(OC)cc3n2)cc1`, in assay [1], the inhibition entry is “Active”. Moreover, the IC50 in assay [2], in [3], in assay [4] and in assay [5] was over 100 µM each time.
Regarding `COc1ccc(-c2cc(CO)c3c(OC)c(OC)c(OC)cc3n2)cc1O`, the inhibition result in assay [6] was “Active”. Further, the IC50 in assay [2] was determined as 43.3 µM; in assay [3], 21.5 µM; in [4], 29.6 µM; in assay [5] it was 59.5 µM.
Turning to `COc1cc(-c2cc(C(=O)O)c3c(OC)c(OC)c(OC)cc3n2)cc(OC)c1OC`, the IC50 in assay [2], in [3], in [4] and in [5] was over 100 µM each time.
`COc1ccc(-c2cc(C(=O)O)c3c(OC)c(OC)c(OC)cc3n2)cc1OC`: the IC50 in assay [2], in [3], in assay [4] and in assay [5] was over 100 µM throughout.
Turning to `COc1cc2nc(-c3ccc(O)cc3)cc(C(=O)O)c2c(OC)c1OC`, the 50% inhibitory concentration (IC50) in assay [2], in assay [3], in assay [4] and in assay [5] was over 100 µM each time.
With `COc1ccc(-c2cc(CO)c3c(OC)c(OC)c(OC)cc3n2)cc1OC`, the inhibition entry in [6] is “Active”. The IC50 in assay [2] was 23.1 µM; in [3], 37.1 µM; in [4], 7.98 µM; in assay [5] it was 60.7 µM.
With `COc1cc(-c2cc(CO)c3c(OC)c(OC)c(OC)cc3n2)cc(OC)c1OC`, the outcome in assay [7], in [9], in assay [10] and in assay [12] was Active. Also, the Activity in [8] came to 62.31%; in assay [11] it was 79.59%; in assay [13], 44.8%; in [14] it was 79.59%. Further, the inhibition result in assay [6] is “Active”. Besides, the IC50 was 8.15 µM in assay [2], 14.1 µM in [3], 11.4 µM in assay [4] and 16.3 µM in assay [5].
As to `COc1ccc(-c2cc(C(=O)O)c3c(OC)c(OC)c(OC)cc3n2)cc1O`, the Activity in assay [15] came to 43.12%; in assay [16], 62.15%; in [17], 3.74%; in [18] it was 8%. In addition, the inhibition result in assay [1] was “inactive”. Also, the 50% inhibitory concentration (IC50) in [2] was over 100 µM; in assay [3], 98.5 µM; in assay [4], 38.7 µM; in assay [5], 56.3 µM.
Regarding `COc1cc2nc(-c3ccc(O)cc3O)cc(C(=O)O)c2c(OC)c1OC`, the inhibition result in assay [1] was “Active”. Moreover, the 50% inhibitory concentration (IC50) in [2], in assay [3], in assay [4] and in [5] was over 100 µM throughout.
Regarding `COc1cc2nc(-c3cccc(O)c3)cc(C(=O)O)c2c(OC)c1OC`, the IC50 in assay [2], in assay [3], in [4] and in assay [5] was over 100 µM throughout.
Turning to `COc1ccc(/C=C\c2cc(OC)c(OC)c(OC)c2)cc1O` [COMBRETASTATIN A4], the Activity in assay [19] turned out to be 25.41%; in assay [20], 78.38%; in assay [22], 80.09%; in assay [23], 43.2%. The inhibition entry in [21] was “Active”. Also, the IC50 turned out to be 2.95 µM in [2], 2.97 µM in assay [3], 2.84 µM in assay [4] and 1.23 µM in [5].
As to `COc1cc(-c2cc(CO)c3c(OC)c(OC)c(OC)cc3n2)ccc1O`, the IC50 in assay [2] is 52.2 µM; in assay [3], 53.9 µM; in assay [4] it was 9.19 µM; in assay [5], 49.7 µM.

Source of the values: ChEMBL document CHEMBL3779766, “Synthesis and biological evaluation of quinoline analogues of flavones as potential anticancer agents and tubulin polymerization inhibitors” (Eur J Med Chem, 2016).
